Screens (PubChem)
mABHD4 FP: ABHD4 inhibitors, primary screen, biochemical, fluorescence polarization, mouse. hit rate 0.54% among 370,000. AID 720543, 2013. (Lyso)-N-acylphosphatidylethanolamine lipase (Mus musculus), Q8VD66. purified mABHD4, FP-Rh probe fluorescence polarization. inhibition, % at 8.92 µM;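 active = inhibition exceeding the mean over every tested compound plus 3 SD, cut at about 30% in these data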;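 also: 0% = plate median of compound wells and 100% = S159A mutant with DMSO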
Target sequence (Q8VD66 whole entry, looked up): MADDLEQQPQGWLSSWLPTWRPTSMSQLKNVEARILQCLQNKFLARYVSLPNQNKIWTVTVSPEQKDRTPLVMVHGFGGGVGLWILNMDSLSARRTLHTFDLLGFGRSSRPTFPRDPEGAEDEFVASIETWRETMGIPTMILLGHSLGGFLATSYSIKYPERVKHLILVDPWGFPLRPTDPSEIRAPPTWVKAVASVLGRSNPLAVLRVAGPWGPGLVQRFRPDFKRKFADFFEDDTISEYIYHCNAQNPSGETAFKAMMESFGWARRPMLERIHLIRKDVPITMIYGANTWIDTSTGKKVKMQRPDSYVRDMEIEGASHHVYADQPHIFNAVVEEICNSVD
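system = mouse ABHD4 enzyme, wild type | medium = HEPES pH 7.0, NaCl, Pluronic buffer | also added = FP-Rh probe | incubation = Enzyme–compound pre-incubation 45 min, then probe 60 min, both 25 °C | technique = fluorescence polarization, excitation 525 nm, emission 598 nm, BODIPY TMR filters | controls = S159A mutant high control, sample median low control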
TCR CD3 inh: inhibitors of human TCR-CD3 interaction, primary screen, biochemical, fluorescence, TAMRA-labeled TCR probe; hit rate 0.37% among 360,000; inhibition, % at 9.4 µM; T-cell receptor (TCR);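 also: recombinant mutant TCR 2C K166C tagged with TAMRA read by polarization; 0% = receptor in buffer alone and 100% = receptor with positive control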
SIAE primary: human SIAE inhibitors, primary screen, biochemical, fluorescence polarization, FP-Rh probe, 1536-well HTS; Sialate O-acetylesterase (Homo sapiens), Q9HAT2; SIAE FP-Rh probe binding; inhibition, % at 9.66 µM; hit rate 0.69% among 370,000;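 active = inhibition above a cutoff: mean of compounds within the control limits plus 3 SD of those, cut at about 17% in these data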;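 also: 0% = plate median of compound wells and 100% = probe without SIAE protein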
rCAG binder: binders of r(CAG) RNA repeats, primary screen, biochemical, fluorescence. inhibition, % at 3 µM. hit rate 1.3% among 370,000. r(CAG) RNA repeat, TO-PRO-1 dye displacement fluorescence;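 active = inhibition above the plate cutoff, the mean of all test compounds on that plate plus 3 SD, cut at about 35% in these data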;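 also: 0% = DMSO alone and 100% = 100 µM mitoxantrone as full dye displacement; higher means more dye released from RNA so lower well fluorescence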
PRMT1 inh: PRMT1 methyltransferase inhibitors, primary screen, biochemical, fluorescence polarization; Protein arginine N-methyltransferase 1 (Homo sapiens), Q99873; recombinant PRMT1, activity-based probe fluorescence polarization; inhibition, % at 2.79 µM; hit rate 1.3% among 370,000;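 active = inhibition above about 21% made by adding two undisclosed values, limit read from the data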
Target sequence (Q99873 whole entry, looked up): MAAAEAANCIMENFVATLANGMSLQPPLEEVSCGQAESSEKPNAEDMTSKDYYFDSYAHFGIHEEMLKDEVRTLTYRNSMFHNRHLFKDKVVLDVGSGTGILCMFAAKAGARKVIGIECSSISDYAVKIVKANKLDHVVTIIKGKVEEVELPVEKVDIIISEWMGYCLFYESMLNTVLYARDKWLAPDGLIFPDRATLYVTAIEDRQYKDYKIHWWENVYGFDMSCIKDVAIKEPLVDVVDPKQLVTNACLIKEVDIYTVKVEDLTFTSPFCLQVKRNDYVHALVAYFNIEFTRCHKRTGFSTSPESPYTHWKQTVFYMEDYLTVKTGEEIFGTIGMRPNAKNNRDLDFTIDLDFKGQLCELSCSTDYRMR
BSA probe FL: compounds interfering with TAMRA-BSA probe, counter-screen for TCR-CD3 interaction inhibitor project, biochemical, fluorescence, TAMRA-labeled BSA; shares compounds with TCR CD3 inh; TAMRA-labeled BSA probe fluorescence counterscreen; inhibition, % at 9.4 µM; hit rate 10% among 1,200; AID 652035, 2013; in the data active = inhibition above about 23%;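 also: 0% = buffer low control and 100% = reference high control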
TCR-CD3 inh conf: TCR-CD3 interaction inhibitors, retest, confirmation, biochemical, fluorescence, TAMRA-labeled TCR probe. inhibition, % at 9.4 µM. shares compounds with TCR CD3 inh. TAMRA-labeled TCR probe fluorescence binding assay. hit rate 48% among 1,200
rCAG binder conf: small molecules binding CAG repeat RNA – biochemical, fluorescence, confirmation; hit rate 70% among 4,300; shares compounds with rCAG binder; AID 652065, 2013; inhibition, % at 3 µM; r(CAG) RNA repeat, TO-PRO-1 dye displacement fluorescence;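 active = inhibition above a per-plate cutoff, the mean inhibition of sample wells plus 3 SD, cut at about 35% in these data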;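 also: loss of TO-PRO-1 fluorescence as compound displaces dye from 1x1 AA loop RNA; 0% = DMSO only wells and 100% = 100 µM mitoxantrone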
DNA CAG counter: displacement of TO-PRO-1 from CAG DNA duplex, counter-screen for rCAG RNA repeat binder project, biochemical, fluorescence, TO-PRO-1 dye, d(CAG) DNA oligo; shares compounds with rCAG binder; d(CAG) DNA oligo TO-PRO-1 dye displacement; inhibition, % at 3 µM; hit rate 94% among 4,300; AID 652068, 2013;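 active = inhibition above its plate's cutoff, the mean test-well inhibition plus 3 SD, cut at about 4.8% in these data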;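 also: 0% = DNA dye mix with DMSO and 100% = 100 µM mitoxantrone; hits displace the dye from DNA and so lower well fluorescence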
PRMT1 inh conf: PRMT1 methyltransferase inhibitors, confirmation, biochemical, fluorescence polarization, triplicate; inhibition, % at 2.79 µM; hit rate 42% among 3,300; recombinant His-PRMT1, activity-based probe fluorescence polarization; shares compounds with PRMT1 inh;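 active = mean inhibition across replicates above the hit cutoff derived for the earlier primary screen, cut at about 22% in these data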
ABHD4 confirm: ABHD4 inhibitors, retest, confirmation, biochemical, fluorescence polarization, mouse | shares compounds with mABHD4 FP | inhibition, % at 8.92 µM | hit rate 55% among 1,800 | AID 720658, 2013 | purified mABHD4, FP-Rh probe fluorescence polarization;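 active = mean inhibition across replicates above the hit cutoff set in the primary screen, cut at about 30% in these data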;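 also: 0% = wild-type ABHD4 with DMSO and 100% = catalytically dead S159A mutant with DMSO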
SIAE inh conf: human SIAE inhibitors, retest, confirmation, biochemical, fluorescence polarization, FP-Rh probe, triplicate; shares compounds with SIAE primary; SIAE FP-Rh activity-based probe; inhibition, % at 9.66 µM; hit rate 13% among 2,300; AID 1117263, 2014;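 active = mean inhibition of the replicates above the hit cutoff set in the primary screen, cut at about 17% in these data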;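 also: 0% = SIAE with DMSO and probe and 100% = probe without SIAE; inhibitors lower polarization as more probe stays unbound to SIAE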
The depositor's hits bear a star; i = inactive; . = not tested or not shown; + = active, no number. This is a sample that favours compounds with a hit; in the whole collection about 3.3% have one here. Rule as the data show it, unless noted: active = inhibition above about 19%; inactive = the rest.

SMILES | mABHD4 FP | TCR CD3 inh | SIAE primary | rCAG binder | PRMT1 inh | BSA probe FL | TCR-CD3 inh conf | ABHD4 confirm | SIAE inh conf | others
O=C(N/N=C/c1cc(Br)cc([N+](=O)[O-])c1O)c1ccc(NC(=O)c2ccc(F)cc2)cc1 | 16.4 | 58.3* | 52.7* | 43.2* | 0.7 | -12.2 | 50.8* | . | 0.3 | rCAG binder conf=78.0*;DNA CAG counter=40.9*
O=C(NCc1ccc(F)cc1)C(=O)NCC1OCCN1S(=O)(=O)c1cc(F)ccc1F (stereo unspecified) | 1.8 | 7.5 | -18.5 | 4.8 | 0.8 | . | . | . | .
NS(=O)(=O)c1ccc(N/N=C/c2ccc(O)c(O)c2O)c([N+](=O)[O-])c1 | 60.1* | 59.1* | 36.8* | 54.7* | 46.3* | -10.2 | 73.8* | 62.5* | 11.0 | rCAG binder conf=76.0*;DNA CAG counter=37.7*;PRMT1 inh conf=78.9*
CCCOc1ccc(/C=C/c2[nH]c(=O)[nH]c(=O)c2[N+](=O)[O-])cc1OCC | -2.4 | -4.4 | -1.3 | -3.2 | -0.1 | . | . | . | .
O=C1CCC(=O)c2ccc3c4c(ccc1c24)CC3 | 28.2 | 34.1* | 18.9* | 49.4* | 26.7* | -4.6 | 2.2 | . | -5.6 | rCAG binder conf=4.1;DNA CAG counter=3.4;PRMT1 inh conf=5.5
CCCCN1CC(=O)N2[C@H](C[C@@]3(C)c4ccccc4N(S(=O)(=O)c4ccccc4)[C@@H]23)C1=O | -0.4 | . | 2.8 | 5.2 | -2.1 | . | . | . | .
CN(C)C1=NC[C@H](Cc2ccccc2)N1CCc1cccc(F)c1 | -11.3 | -5.6 | -1.3 | 2.8 | 3.7 | . | . | . | .
CCOC(=O)c1c(C)[nH]c(C(=O)COC(=O)c2cnccn2)c1C | 21.4 | 38.2* | 20.1* | 6.7 | -141.9 | -1.3 | 6.2 | . | -0.9
O=C(N/N=C/c1cc(Br)c(O)c(Br)c1O)c1ccc2c(c1)OCCO2 | 49.1* | 24.5* | 14.3 | 17.9 | 1.6 | -33.1 | 20.3* | 58.1* | .
Oc1ccc(/C=N/n2c(COc3ccccc3)n[nH]c2=S)cc1O | 35.9* | 31.8* | 1.9 | 3.1 | 2.6 | -14.3 | 21.9* | 23.4 | .
Cc1cccc(C)c1NC(=O)C1CCN(c2ncccn2)CC1 | 1.9 | . | 2.7 | 1.0 | 3.0 | . | . | . | .
Nc1ncnc2oc(-c3ccco3)c(-c3ccco3)c12 | 34.1* | 57.7* | 35.5* | 68.0* | 60.5* | -4.5 | 26.9* | 4.2 | . | rCAG binder conf=26.9;DNA CAG counter=16.3*
Oc1ccccc1N=Cc1c(O)ccc2ccccc12 | 44.6* | 28.7* | 11.2 | 5.2 | 13.1 | -8.8 | 37.0* | 44.6* | .
Cc1ccccc1-c1cccc2c3c([nH]c12)[C@@H]1C[C@H]2[C@@H](CN1CC3)[C@H](C)ON2C | 4.5 | . | -0.9 | 4.6 | -0.4 | . | . | . | .
Cn1c(=O)c2c(-c3ccccc3)n(-c3ccc(N)cc3)cc2n(C)c1=O | 57.5* | 29.0* | 22.1* | 28.8 | 17.5 | 14.4 | 16.0 | 26.0 | 12.7
Oc1ccccc1C=Nc1cccc2ccccc12 | -0.1 | -10.8 | 1.1 | -6.0 | 9.1 | . | . | . | .
N#CC1=C(N)SC(C(=O)c2ccccc2)C1c1cccs1 (stereo unspecified) | 5.4 | -4.7 | -0.6 | 5.3 | 10.8 | . | . | . | .
COc1ccc(N2CSC3=C(C#N)C(c4cccs4)CC(=O)N3C2)cc1 (stereo unspecified) | 4.5 | 0.4 | 0.9 | 1.0 | 3.0 | . | . | . | .
CC(=O)[C@@]1(O)Cc2c(O)c3c(c(O)c2[C@H](O[C@H]2C[C@H](N)[C@H](O)[C@H](C)O2)C1)C(=O)c1ccccc1C3=O | 101.2* | 175.5* | 81.3* | -16.8 | 169.5* | + | 166.9* | . | 81.4* | PRMT1 inh conf=153.1*
CC(COc1ccc(F)cc1)CN1CCC(C(O)(c2ccccc2)c2ccccc2)CC1 (stereo unspecified) | 9.8 | . | -1.7 | 1.6 | -2.4 | . | . | . | .
CCOc1ccc(-n2c(SCC(=O)Nc3ccc(S(=O)(=O)Nc4cc(C)nc(C)n4)cc3)nnc2-c2ccncc2)cc1 | -3.2 | . | 8.2 | 20.3 | -1.2 | . | . | . | .
N#CCCN(CCC#N)C(=O)C1c2ccccc2Oc2ccccc21 | 103.3* | 124.3* | 66.6* | -111.4 | 48.3* | 11.4 | 8.0 | 2.5 | 2.8
CCN(CC)S(=O)(=O)c1cccc(C(=O)N/N=C/c2ccc(O)c(O)c2O)c1 | 42.4* | 30.7* | 34.2* | 53.3* | 26.8* | -14.1 | 29.3* | 52.3* | -7.6 | rCAG binder conf=55.3*;DNA CAG counter=24.2*
CC(C)CC1NC(=O)c2ccc(Cl)cc2-n2c1nc1ccc(F)cc1c2=O (stereo unspecified) | -7.4 | 10.9 | -4.3 | -1.6 | -0.4 | . | . | . | .
C/C(=C\C(=O)c1ccccc1)Nc1ccc(O)cc1 | 73.4* | 48.0* | 45.6* | 5.8 | 30.7* | -2.9 | 1.3 | 4.5 | 2.5
Nc1cc2nc3ccccc3oc-2cc1=O | 46.7* | 22.8* | 20.1* | 21.5 | 24.4* | 1.0 | 15.3 | 28.7 | 6.9
COC(=O)C1CN(Cc2cn(CCOC(C)=O)nn2)CCS(=O)(=O)N1Cc1ccc(OC)cc1 (stereo unspecified) | 7.0 | . | 4.3 | -1.3 | -2.3 | . | . | . | .
C=C1c2cccc(O)c2C(O)=C2C(=O)[C@]3(O)C(O)=C(C(N)=O)C(=O)[C@@H](N(C)C)[C@@H]3[C@@H](O)[C@H]12 | 79.1* | 52.5* | 68.7* | 84.7* | 51.8* | -7.7 | 4.3 | 26.4 | . | rCAG binder conf=24.0;DNA CAG counter=9.8*;PRMT1 inh conf=25.5*
O=C1C=C(N2CCOCC2)c2cccc3cccc1c23 | 82.9* | 79.0* | 46.5* | -28.1 | 102.3* | 7.3 | 3.1 | 2.5 | -2.2 | PRMT1 inh conf=-2.1
Cc1ccc(NC(=O)CS(=O)CC(=O)Nc2ccccc2-c2ccc(C)o2)cc1 (stereo unspecified) | 44.5* | 85.9* | 33.0* | -4.0 | 51.2* | 6.4 | 3.6 | -1.8 | 8.7
